Data published in ChEMBL document CHEMBL4371041, “Synthesis and evaluation of thieno[3,2-d]pyrimidine derivatives as novel FMS inhibitors” (Bioorg Med Chem Lett, 2019).

Assays:
[1] = target: Macrophage colony-stimulating factor 1 receptor (Homo sapiens, UniProt P07333); experiment: […] at recombinant human N-terminal His6-tagged FMS (538 to end residues) expressed in baculovirus infected Sf21 insect cells using IGF-R1tide as substrate in presence of [gamma-33P]-ATP or [gamma-32P]-ATP
[2] = Half life in CD-1 mouse at 3 mg/kg, iv; format: ADME, organism-based; conditions: in vivo
[3] = AUC (0 to 7 hrs) in CD-1 mouse at 3 mg/kg, iv; format: ADME, organism-based; parameters: dose 3 mg/kg, time < 7 hr, route intravenous; conditions: in vivo
[4] = Half life in CD-1 mouse at 10 mg/kg, po; format: ADME, organism-based; conditions: in vivo
[5] = AUC (0 to 7 hrs) in CD-1 mouse at 10 mg/kg, po; format: ADME, organism-based; parameters: time < 7 hr, dose 10 mg/kg, route oral; conditions: in vivo
[6] = target: Cytochrome P450 1A2 (Homo sapiens, UniProt P05177); experiment: Inhibition of CYP1A2 in human liver microsomes by LC-MS/MS analysis; format: ADME
Sequence of Cytochrome P450 1A2 (P05177 whole entry): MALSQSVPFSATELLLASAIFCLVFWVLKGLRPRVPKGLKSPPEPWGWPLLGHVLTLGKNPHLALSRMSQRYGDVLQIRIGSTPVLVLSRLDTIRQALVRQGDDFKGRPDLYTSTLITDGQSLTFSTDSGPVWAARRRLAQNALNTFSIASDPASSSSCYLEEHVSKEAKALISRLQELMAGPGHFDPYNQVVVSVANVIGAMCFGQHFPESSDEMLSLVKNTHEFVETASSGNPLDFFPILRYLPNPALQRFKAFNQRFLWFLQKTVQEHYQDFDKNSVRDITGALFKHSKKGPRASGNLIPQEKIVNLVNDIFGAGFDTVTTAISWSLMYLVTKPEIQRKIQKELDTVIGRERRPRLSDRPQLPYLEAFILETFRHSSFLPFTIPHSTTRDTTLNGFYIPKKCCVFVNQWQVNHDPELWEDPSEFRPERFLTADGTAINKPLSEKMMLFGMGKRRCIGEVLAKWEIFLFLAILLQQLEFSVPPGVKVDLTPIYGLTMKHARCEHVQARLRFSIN
In short: (§1)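 Reversible CYP inhibition measured in human liver microsomes; metabolite formation quantified by LC/MS/MS.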

[7] = target: Cytochrome P450 2C19 (Homo sapiens, UniProt P33261); experiment: Inhibition of CYP2C19 in human liver microsomes by LC-MS/MS analysis; format: ADME; in short: as §1
[8] = target: Cytochrome P450 3A4 (Homo sapiens, UniProt P08684); experiment: Inhibition of CYP3A4 in human liver microsomes by LC-MS/MS analysis; format: ADME; in short: as §1
[9] = test system: MDA-MB-231; experiment: Antiinvasive activity against human MDA-MB-231 cells at 1 uM after 72 hrs by luciferase reporter-based matrigel-coated transwell assay relative to control; format: functional
In short: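 Invasion of luciferase-expressing MDA-MB-231 cells assessed in a system including RAW264.7 mouse macrophages, across a dose range including 1 μM; invasion read by luciferase signal relative to untreated control.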

[10] = target: T1, Maternal embryonic leucine zipper kinase (Homo sapiens, UniProt Q14680); experiment: Inhibition of recombinant human N-terminal GST-tagged MELK (1 to 340 residues) expressed in baculovirus infected Sf21 insect cells using KKLNRTLSFAEPG as substrate in presence of [gamma-33P]-ATP or [gamma-32P]-ATP
In short: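 Kinase panel of twenty-eight enzymes; IC50 values determined with ATP at the respective Km of each kinase.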
Target sequence in this assay (Q14680 whole entry, the tested form may be a part): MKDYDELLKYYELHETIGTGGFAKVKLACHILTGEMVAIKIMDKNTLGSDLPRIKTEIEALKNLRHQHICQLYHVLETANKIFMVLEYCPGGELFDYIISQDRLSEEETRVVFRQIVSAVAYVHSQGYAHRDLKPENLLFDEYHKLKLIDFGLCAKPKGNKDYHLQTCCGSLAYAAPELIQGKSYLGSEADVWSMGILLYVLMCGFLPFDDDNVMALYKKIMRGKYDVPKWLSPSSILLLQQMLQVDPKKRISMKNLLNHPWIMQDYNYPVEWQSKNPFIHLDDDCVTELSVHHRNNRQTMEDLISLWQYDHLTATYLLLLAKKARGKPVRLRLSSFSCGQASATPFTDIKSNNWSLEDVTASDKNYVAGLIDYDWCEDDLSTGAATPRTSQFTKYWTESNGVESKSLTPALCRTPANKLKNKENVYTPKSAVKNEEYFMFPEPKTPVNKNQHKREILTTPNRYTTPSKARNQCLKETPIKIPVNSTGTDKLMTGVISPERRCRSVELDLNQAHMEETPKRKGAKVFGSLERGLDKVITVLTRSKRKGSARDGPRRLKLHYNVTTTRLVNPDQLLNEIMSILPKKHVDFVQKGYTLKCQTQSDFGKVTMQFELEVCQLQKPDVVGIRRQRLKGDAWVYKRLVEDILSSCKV

[11] = target: T2, Angiopoietin-1 receptor (Homo sapiens, UniProt Q02763); experiment: Inhibition of recombinant human N-terminal His6-tagged Tie2 (771 to end residues) expressed in baculovirus infected Sf21 insect cells using Poly (Glu4-Tyr) (4:1) as substrate in presence of [gamma-33P]-ATP or [gamma-32P]-ATP
T2 sequence (Q02763 whole entry): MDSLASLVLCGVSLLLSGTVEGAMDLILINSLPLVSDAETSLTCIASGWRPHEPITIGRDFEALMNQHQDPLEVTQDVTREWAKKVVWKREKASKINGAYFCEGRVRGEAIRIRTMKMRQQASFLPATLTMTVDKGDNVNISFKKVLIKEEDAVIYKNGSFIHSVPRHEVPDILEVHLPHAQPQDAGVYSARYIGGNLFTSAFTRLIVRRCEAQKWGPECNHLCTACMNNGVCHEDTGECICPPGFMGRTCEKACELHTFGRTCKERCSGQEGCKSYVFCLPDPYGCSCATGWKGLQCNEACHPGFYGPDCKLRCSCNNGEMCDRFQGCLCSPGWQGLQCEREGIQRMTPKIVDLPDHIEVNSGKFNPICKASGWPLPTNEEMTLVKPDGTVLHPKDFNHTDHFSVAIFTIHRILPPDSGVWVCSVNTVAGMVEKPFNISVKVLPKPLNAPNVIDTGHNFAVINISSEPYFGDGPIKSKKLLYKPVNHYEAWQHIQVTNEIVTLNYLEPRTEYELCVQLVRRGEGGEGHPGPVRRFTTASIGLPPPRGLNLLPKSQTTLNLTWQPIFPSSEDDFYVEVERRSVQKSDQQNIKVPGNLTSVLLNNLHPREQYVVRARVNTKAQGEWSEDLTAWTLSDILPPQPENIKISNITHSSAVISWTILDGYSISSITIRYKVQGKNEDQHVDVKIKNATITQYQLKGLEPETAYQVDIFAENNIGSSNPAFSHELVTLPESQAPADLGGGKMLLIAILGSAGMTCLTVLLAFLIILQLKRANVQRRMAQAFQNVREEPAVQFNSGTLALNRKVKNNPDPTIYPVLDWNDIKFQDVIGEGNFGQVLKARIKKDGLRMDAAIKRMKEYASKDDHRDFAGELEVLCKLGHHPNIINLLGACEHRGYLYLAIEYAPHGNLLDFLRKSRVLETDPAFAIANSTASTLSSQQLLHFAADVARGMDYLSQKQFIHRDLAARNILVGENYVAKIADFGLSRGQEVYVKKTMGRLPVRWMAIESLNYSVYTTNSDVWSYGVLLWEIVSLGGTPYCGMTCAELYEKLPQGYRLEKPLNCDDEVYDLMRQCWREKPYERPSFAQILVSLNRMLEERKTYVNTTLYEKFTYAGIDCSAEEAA

[12] = target: Mast/stem cell growth factor receptor Kit (Homo sapiens) (UniProt P10721); experiment: Inhibition of recombinant human N-terminal GST-tagged c-Kit (544 to end residues) expressed in baculovirus infected Sf21 insect cells at 1 uM using Poly (Glu4-Tyr) (4:1) as substrate in presence of [gamma-33P]-ATP or [gamma-32P]-ATP relative to control
Sequence of Mast/stem cell growth factor receptor Kit (Homo sapiens) (P10721 whole entry): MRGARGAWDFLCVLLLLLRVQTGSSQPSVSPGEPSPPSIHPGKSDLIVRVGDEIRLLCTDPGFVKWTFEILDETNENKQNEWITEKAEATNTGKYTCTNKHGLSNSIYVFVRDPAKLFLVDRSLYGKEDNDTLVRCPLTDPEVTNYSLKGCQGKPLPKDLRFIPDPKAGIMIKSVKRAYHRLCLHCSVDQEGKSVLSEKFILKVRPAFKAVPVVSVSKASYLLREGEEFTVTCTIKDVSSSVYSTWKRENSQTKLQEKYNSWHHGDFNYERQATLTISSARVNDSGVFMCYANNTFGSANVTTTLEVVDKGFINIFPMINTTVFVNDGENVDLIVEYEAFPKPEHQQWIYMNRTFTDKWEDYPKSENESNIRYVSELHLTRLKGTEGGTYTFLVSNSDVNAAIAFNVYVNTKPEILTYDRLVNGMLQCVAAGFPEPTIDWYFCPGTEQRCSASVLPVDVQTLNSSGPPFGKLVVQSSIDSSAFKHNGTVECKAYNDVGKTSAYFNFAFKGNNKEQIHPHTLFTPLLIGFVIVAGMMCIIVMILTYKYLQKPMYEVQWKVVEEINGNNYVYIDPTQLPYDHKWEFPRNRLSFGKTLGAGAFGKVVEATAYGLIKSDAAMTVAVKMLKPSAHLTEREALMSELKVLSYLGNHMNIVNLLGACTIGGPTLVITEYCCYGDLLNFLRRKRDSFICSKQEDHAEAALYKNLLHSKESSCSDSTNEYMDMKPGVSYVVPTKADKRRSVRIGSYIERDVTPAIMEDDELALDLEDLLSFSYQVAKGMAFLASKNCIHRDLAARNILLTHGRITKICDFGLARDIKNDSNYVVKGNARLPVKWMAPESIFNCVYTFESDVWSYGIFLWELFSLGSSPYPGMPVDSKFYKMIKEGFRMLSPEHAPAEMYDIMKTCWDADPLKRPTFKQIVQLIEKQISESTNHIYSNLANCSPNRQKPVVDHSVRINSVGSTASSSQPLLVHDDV

[13] = target: Epidermal growth factor receptor (Homo sapiens) (UniProt P00533); experiment: Inhibition of recombinant human N-terminal GST-tagged EGFR (696 to end residues) expressed in baculovirus infected Sf21 insect cells at 1 uM using Angiotensin2 peptide as substrate in presence of [gamma-33P]-ATP or [gamma-32P]-ATP relative to control
[14] = target: Receptor-type tyrosine-protein kinase FLT3 (Homo sapiens) (UniProt P36888); experiment: Inhibition of recombinant human N-terminal GST-tagged FLT3 (564 to end residues) expressed in baculovirus infected Sf21 insect cells at 1 uM using Abltide as substrate in presence of [gamma-33P]-ATP or [gamma-32P]-ATP relative to control
[15] = target: Tyrosine-protein kinase JAK3 (Homo sapiens) (UniProt P52333); experiment: Inhibition of recombinant human N-terminal His6-tagged JAK3 (781 to end residues) expressed in baculovirus infected Sf21 insect cells at 1 uM using JAK3tide as substrate in presence of [gamma-33P]-ATP or [gamma-32P]-ATP relative to control
[16] = target: Platelet-derived growth factor receptor alpha (Homo sapiens) (UniProt P16234); experiment: Inhibition of recombinant human N-terminal His6-tagged PDGFRalpha (550 to end residues) expressed in baculovirus infected Sf21 insect cells at 1 uM using Poly (Glu4-Tyr) (4:1) as substrate in presence of [gamma-33P]-ATP or [gamma-32P]-ATP relative to control
[17] = target: Tyrosine-protein kinase FRK (Homo sapiens) (UniProt P42685); experiment: Inhibition of recombinant human N-terminal His6-tagged PTK5 (218 to end residues) expressed in baculovirus infected Sf21 insect cells at 1 uM using JAK3tide as substrate in presence of [gamma-33P]-ATP or [gamma-32P]-ATP relative to control
Sequence of Tyrosine-protein kinase FRK (Homo sapiens) (P42685 whole entry): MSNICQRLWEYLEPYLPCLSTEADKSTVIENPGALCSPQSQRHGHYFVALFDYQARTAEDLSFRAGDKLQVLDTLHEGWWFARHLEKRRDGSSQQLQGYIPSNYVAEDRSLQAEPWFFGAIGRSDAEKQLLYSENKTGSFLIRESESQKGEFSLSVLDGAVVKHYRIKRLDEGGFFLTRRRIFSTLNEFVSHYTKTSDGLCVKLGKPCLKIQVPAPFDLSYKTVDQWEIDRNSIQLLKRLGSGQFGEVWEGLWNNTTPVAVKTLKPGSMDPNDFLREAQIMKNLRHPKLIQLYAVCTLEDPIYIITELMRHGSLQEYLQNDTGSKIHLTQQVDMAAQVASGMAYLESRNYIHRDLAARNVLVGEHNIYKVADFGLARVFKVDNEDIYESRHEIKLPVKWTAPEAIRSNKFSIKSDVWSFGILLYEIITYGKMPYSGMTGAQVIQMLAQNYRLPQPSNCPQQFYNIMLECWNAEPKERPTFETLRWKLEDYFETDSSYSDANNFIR

[18] = target: Proto-oncogene tyrosine-protein kinase receptor Ret (Homo sapiens) (UniProt P07949); experiment: Inhibition of recombinant human N-terminal GST-tagged Ret (658 to end residues) expressed in baculovirus infected Sf21 insect cells at 1 uM using IFG-1Rtide as substrate in presence of [gamma-33P]-ATP or [gamma-32P]-ATP relative to control
[19] = target: Ribosomal protein S6 kinase alpha-1 (Homo sapiens) (UniProt Q15418); experiment: Inhibition of RSK1 (unknown origin) at 1 uM in presence of [gamma-33P]-ATP or [gamma-32P]-ATP relative to control
[20] = target: Proto-oncogene tyrosine-protein kinase Src (Homo sapiens) (UniProt P12931); experiment: Inhibition of recombinant human N-terminal His6-tagged Src (1 to 530 residues) expressed in baculovirus infected Sf21 insect cells at 1 uM in presence of [gamma-33P]-ATP or [gamma-32P]-ATP relative to control
[21] = target: Discoidin domain-containing receptor 2 (Homo sapiens) (UniProt Q16832); experiment: Inhibition of recombinant human N-terminal His6-tagged DDR2 (467 to end residues) expressed in baculovirus infected Sf21 insect cells at 1 uM using Axltide as substrate in presence of [gamma-33P]-ATP or [gamma-32P]-ATP relative to control
[22] = target: Fibroblast growth factor receptor 1 (Homo sapiens, UniProt P11362); experiment: Inhibition of recombinant human N-terminal GST-tagged FGFR1 (456 to 765 residues) expressed in baculovirus infected Sf21 insect cells at 1 uM using IGF-IRtide (12-527) as substrate in presence of [gamma-33P]-ATP or [gamma-32P]-ATP relative to control
[23] = target: T1, Maternal embryonic leucine zipper kinase; experiment: Inhibition of recombinant human N-terminal GST-tagged MELK (1 to 340 residues) expressed in baculovirus infected Sf21 insect cells at 1 uM using KKLNRTLSFAEPG as substrate in presence of [gamma-33P]-ATP or [gamma-32P]-ATP relative to control
Target sequence in this assay (Q14680 whole entry, looked up, the tested form may be a part): as the sequence (Q14680 whole entry, the tested form may be a part) above

[24] = target: T2, Angiopoietin-1 receptor; experiment: Inhibition of recombinant human N-terminal His6-tagged Tie2 (771 to end residues) expressed in baculovirus infected Sf21 insect cells at 1 uM using Poly (Glu4-Tyr) (4:1) as substrate in presence of [gamma-33P]-ATP or [gamma-32P]-ATP relative to control

Sequence of Macrophage colony-stimulating factor 1 receptor (P07333 whole entry): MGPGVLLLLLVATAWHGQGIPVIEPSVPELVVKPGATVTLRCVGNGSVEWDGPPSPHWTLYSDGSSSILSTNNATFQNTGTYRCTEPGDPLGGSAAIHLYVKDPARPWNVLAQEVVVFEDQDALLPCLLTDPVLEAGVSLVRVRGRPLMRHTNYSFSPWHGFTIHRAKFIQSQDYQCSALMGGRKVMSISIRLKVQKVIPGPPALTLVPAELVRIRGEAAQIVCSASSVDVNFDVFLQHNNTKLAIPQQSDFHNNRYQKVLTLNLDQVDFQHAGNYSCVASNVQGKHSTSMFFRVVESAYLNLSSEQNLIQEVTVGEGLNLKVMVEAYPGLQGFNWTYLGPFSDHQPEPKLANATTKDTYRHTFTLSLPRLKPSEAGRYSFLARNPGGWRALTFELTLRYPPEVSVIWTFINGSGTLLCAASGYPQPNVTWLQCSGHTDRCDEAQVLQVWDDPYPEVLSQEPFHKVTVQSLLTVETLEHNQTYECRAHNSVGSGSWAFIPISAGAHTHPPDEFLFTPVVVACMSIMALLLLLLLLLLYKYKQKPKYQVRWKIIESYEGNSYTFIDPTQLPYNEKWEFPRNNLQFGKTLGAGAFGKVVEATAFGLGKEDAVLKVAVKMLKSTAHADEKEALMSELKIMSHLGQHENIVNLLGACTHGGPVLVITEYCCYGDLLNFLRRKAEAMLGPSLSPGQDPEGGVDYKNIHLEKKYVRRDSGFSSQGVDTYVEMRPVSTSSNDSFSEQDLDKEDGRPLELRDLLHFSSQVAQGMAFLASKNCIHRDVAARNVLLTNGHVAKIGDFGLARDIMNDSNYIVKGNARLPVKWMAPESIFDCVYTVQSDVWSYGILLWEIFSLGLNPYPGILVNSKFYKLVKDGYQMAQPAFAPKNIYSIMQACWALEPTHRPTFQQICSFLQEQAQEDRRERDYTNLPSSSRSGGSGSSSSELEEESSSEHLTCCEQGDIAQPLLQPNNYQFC

Cc1cccc(Cn2nc(C)c3c(NC(=O)c4csc5c(N)ncnc45)cccc32)n1
IC50 [1]: 2 nM
half-life [2]: 96 min
AUC(0-t) at 7 h [3]: 3370 ng·h/mL
half-life [4]: 156 min
AUC(0-t) at 7 h [5]: 4040 ng·h/mL
IC50 [6]: > 20 µM
IC50 [7]: > 20 µM
IC50 [8]: > 20 µM
Activity [9]: 67%
IC50 [10]: 258 nM
IC50 [11]: 208 nM
inhibition [12]: 27%
inhibition [13]: -2%
inhibition [14]: 59%
inhibition [15]: 6%
inhibition [16]: 2%
inhibition [17]: 19%
inhibition [18]: -2%
inhibition [19]: 14%
inhibition [20]: 4%
inhibition [21]: > 60%
inhibition [22]: > 60%
inhibition [23]: > 60%
inhibition [24]: > 60%
